Test results: ChEMBL document CHEMBL3627671, “Novel derivatives of nitro-substituted salicylic acids: Synthesis, antimicrobial activity and cytotoxicity” (Bioorg Med Chem, 2015)
In brackets after ≈: the same amount, converted by molar mass.

Experiments:
Mycobacterium kansasii [1] = assay: Antimycobacterial activity against Mycobacterium kansasii 6509/96 after 7 days; type: functional; conditions: 6509/96, 168 h
Procedure, shortened: (§1)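 Šula's semisynthetic medium micromethod at 37 °C, read after 7, 14 and 21 days. The 1.0 McFarland suspension was diluted 10^-4. MIC determined. 6509/96 is a clinical isolate.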

Aspergillus fumigatus [2] = assay: Antifungal activity against Aspergillus fumigatus 231 after 48 hrs by microdilution broth method; type: functional; conditions: Aspergillus fumigatus, 231, 48 h
Procedure, shortened: (§2)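 CLSI M27-A3 broth microdilution in RPMI 1640 with glutamine, buffered to pH 7.0 with MOPS; DMSO diluent. Yeast inoculum 5 × 10^3 ± 0.2 CFU/mL. Moulds grown on Sabouraud agar 3–10 days before spore harvest, final inoculum 0.5-5 × 10^4 CFU/mL, checked in a Bürker chamber. Incubated dark, humid, 35 °C, read at 24 and 48 h visually and at 540 nm. MIC taken as ≥80% (yeasts) or ≥50% (filamentous) growth reduction versus control.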

Staphylococcus aureus [3] = assay: Antibacterial activity against methicillin-resistant Staphylococcus aureus H 5996/08 after 24 hrs by microdilution broth method; type: functional; conditions: H 5996/08, 24 h
HepG2 = assay: Cytotoxicity against human HepG2 cells after 24 hrs […]; type: cell-based; conditions: HepG2, 24 h
Klebsiella pneumoniae [4] = assay: Antibacterial activity against ESBL-positive Klebsiella pneumoniae J 14368/08 after 24 hrs by microdilution broth method; type: functional; conditions: J 14368/08, 24 h
Procedure, shortened: (§3)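 Mueller-Hinton broth microdilution (modified M07-A07), pH 7.4 (±0.2). Compounds dissolved in DMSO, tested at final 500 to 0.49 µmol/L. Inoculum in sterile water matched to 0.5 McFarland. Incubated in the dark, humid atmosphere, 35 °C, read at 24 and 48 h visually and at 540 nm. MIC taken as ≥95% growth reduction (IC95) versus control.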

Lichtheimia corymbifera [5] = assay: Antifungal activity against Absidia corymbifera 272 after 24 hrs by microdilution broth method; type: functional; conditions: Lichtheimia corymbifera, 272, 24 h; procedure, shortened: as §2
[6] = system: Mycobacterium tuberculosis; assay: Antimycobacterial activity against Mycobacterium tuberculosis H37Rv 331/88 after 21 days; type: functional; conditions: H37Rv 331/88, 504 h
Mycobacterium kansasii [7] = assay: Antimycobacterial activity against Mycobacterium kansasii 6509/96 after 21 days; type: functional; conditions: 6509/96, 504 h; procedure, shortened: as §1
[8] = system: Mycobacterium tuberculosis; assay: Antimycobacterial activity against Mycobacterium tuberculosis H37Rv 331/88 after 14 days; type: functional; conditions: H37Rv 331/88, 336 h
Trichosporon asahii [9] = assay: Antifungal activity against Trichosporon asahii 1188 after 24 hrs by microdilution broth method; type: functional; conditions: Trichosporon asahii, 1188, 24 h; procedure, shortened: as §2
Staphylococcus aureus [10] = assay: Antibacterial activity against Staphylococcus aureus CCM 4516/08 after 24 hrs by microdilution broth method; type: functional; conditions: CCM 4516/08, 24 h
Pseudomonas aeruginosa [11] = assay: Antibacterial activity against Pseudomonas aeruginosa CCM 1961 after 24 hrs by microdilution broth method; type: functional; conditions: CCM 1961, 24 h; procedure, shortened: as §3
Klebsiella pneumoniae [12] = assay: Antibacterial activity against Klebsiella pneumoniae D 11750/08 after 48 hrs by microdilution broth method; type: functional; conditions: D 11750/08, 48 h; procedure, shortened: as §3
Mycobacterium avium [13] = assay: Antimycobacterial activity against Mycobacterium avium 330/80 after 14 days; type: functional; conditions: 330/80, 336 h
Pseudomonas aeruginosa [14] = assay: Antibacterial activity against Pseudomonas aeruginosa CCM 1961 after 48 hrs by microdilution broth method; type: functional; conditions: CCM 1961, 48 h; procedure, shortened: as §3
Candida tropicalis [15] = assay: Antifungal activity against Candida tropicalis 156 after 48 hrs by microdilution broth method; type: functional; conditions: Candida tropicalis, 156, 48 h; procedure, shortened: as §2
Enterococcus sp. [16] = assay: Antibacterial activity against Enterococcus sp. J 14365/08 after 48 hrs by microdilution broth method; type: functional; conditions: J 14365/08, 48 h; procedure, shortened: as §3
Candida albicans [17] = assay: Antifungal activity against Candida albicans ATCC 44859 after 48 hrs by microdilution broth method; type: functional; conditions: ATCC 44859, 48 h; procedure, shortened: as §2
Pichia kudriavzevii [18] = assay: Antifungal activity against Candida krusei E28 after 48 hrs by microdilution broth method; type: functional; conditions: E28, 48 h; procedure, shortened: as §2
[19] = system: Trichophyton mentagrophytes; assay: Antifungal activity against Trichophyton mentagrophytes 445 after 48 hrs by microdilution broth method; type: functional; conditions: Trichophyton mentagrophytes, 445, 48 h
Staphylococcus aureus [20] = assay: Antibacterial activity against Staphylococcus aureus CCM 4516/08 after 48 hrs by microdilution broth method; type: functional; conditions: CCM 4516/08, 48 h
Mycobacterium kansasii [21] = assay: Antimycobacterial activity against Mycobacterium kansasii 235/80 after 7 days; type: functional; conditions: 235/80, 168 h; procedure, shortened: as §1
Candida tropicalis [22] = assay: Antifungal activity against Candida tropicalis 156 after 24 hrs by microdilution broth method; type: functional; conditions: Candida tropicalis, 156, 24 h; procedure, shortened: as §2
Lichtheimia corymbifera [23] = assay: Antifungal activity against Absidia corymbifera 272 after 48 hrs by microdilution broth method; type: functional; conditions: Lichtheimia corymbifera, 272, 48 h; procedure, shortened: as §2
Klebsiella pneumoniae [24] = assay: Antibacterial activity against ESBL-positive Klebsiella pneumoniae J 14368/08 after 48 hrs by microdilution broth method; type: functional; conditions: J 14368/08, 48 h; procedure, shortened: as §3
Nakaseomyces glabratus [25] = assay: Antifungal activity against Candida glabrata 20/I after 48 hrs by microdilution broth method; type: functional; procedure, shortened: as §2
Escherichia coli [26] = assay: Antibacterial activity against Escherichia coli CCM4517 after 48 hrs by microdilution broth method; type: functional; conditions: CCM4517, 48 h; procedure, shortened: as §3
Aspergillus fumigatus [27] = assay: Antifungal activity against Aspergillus fumigatus 231 after 24 hrs by microdilution broth method; type: functional; conditions: Aspergillus fumigatus, 231, 24 h; procedure, shortened: as §2
Nakaseomyces glabratus [28] = assay: Antifungal activity against Candida glabrata 20/I after 24 hrs by microdilution broth method; type: functional; procedure, shortened: as §2
Mycobacterium kansasii [29] = assay: Antimycobacterial activity against Mycobacterium kansasii 235/80 after 14 days; type: functional; conditions: 235/80, 336 h; procedure, shortened: as §1
Escherichia coli [30] = assay: Antibacterial activity against Escherichia coli CCM4517 after 24 hrs by microdilution broth method; type: functional; conditions: CCM4517, 24 h; procedure, shortened: as §3
[31] = system: Staphylococcus epidermidis; assay: Antibacterial activity against Staphylococcus epidermidis H 6966/08 after 48 hrs by microdilution broth method; type: functional; conditions: H 6966/08, 48 h; procedure, shortened: as §3
Mycobacterium avium [32] = assay: Antimycobacterial activity against Mycobacterium avium 330/80 after 21 days; type: functional; conditions: 330/80, 504 h
[33] = system: Trichophyton mentagrophytes; assay: Antifungal activity against Trichophyton mentagrophytes 445 after 24 hrs by microdilution broth method; type: functional; conditions: Trichophyton mentagrophytes, 445, 24 h
Enterococcus sp. [34] = assay: Antibacterial activity against Enterococcus sp. J 14365/08 after 24 hrs by microdilution broth method; type: functional; conditions: J 14365/08, 24 h; procedure, shortened: as §3
[35] = Selectivity index, ratio of CI50 for human HepG2 cells to MIC100 for Mycobacterium tuberculosis H37Rv 331/88
Trichosporon asahii [36] = assay: Antifungal activity against Trichosporon asahii 1188 after 48 hrs by microdilution broth method; type: functional; conditions: Trichosporon asahii, 1188, 48 h; procedure, shortened: as §2
Pichia kudriavzevii [37] = assay: Antifungal activity against Candida krusei E28 after 24 hrs by microdilution broth method; type: functional; conditions: E28, 24 h; procedure, shortened: as §2
Klebsiella pneumoniae [38] = assay: Antibacterial activity against Klebsiella pneumoniae D 11750/08 after 24 hrs by microdilution broth method; type: functional; conditions: D 11750/08, 24 h; procedure, shortened: as §3
Mycobacterium kansasii [39] = assay: Antimycobacterial activity against Mycobacterium kansasii 235/80 after 21 days; type: functional; conditions: 235/80, 504 h; procedure, shortened: as §1
Mycobacterium kansasii [40] = assay: Antimycobacterial activity against Mycobacterium kansasii 6509/96 after 14 days; type: functional; conditions: 6509/96, 336 h; procedure, shortened: as §1
Candida albicans [41] = assay: Antifungal activity against Candida albicans ATCC 44859 after 24 hrs by microdilution broth method; type: functional; conditions: ATCC 44859, 24 h; procedure, shortened: as §2
[42] = system: Staphylococcus epidermidis; assay: Antibacterial activity against Staphylococcus epidermidis H 6966/08 after 24 hrs by microdilution broth method; type: functional; conditions: H 6966/08, 24 h; procedure, shortened: as §3
Staphylococcus aureus [43] = assay: Antibacterial activity against methicillin-resistant Staphylococcus aureus H 5996/08 after 48 hrs by microdilution broth method; type: functional; conditions: H 5996/08, 48 h

What does the source list for O=C(Nc1ccc(Cl)c(Cl)c1)c1cc([N+](=O)[O-])ccc1O?
MIC (Mycobacterium kansasii [1]): 32 µM (≈ 10.5 µg/mL); MIC (Aspergillus fumigatus [2]): > 500 µM; MIC (Staphylococcus aureus [3]): 31.2 µM (≈ 10.2 µg/mL); IC50 (HepG2): 8.9 µM; MIC (Klebsiella pneumoniae [4]): > 500 µM; MIC (Lichtheimia corymbifera [5]): > 500 µM; MIC [6]: 16 µM (≈ 5.23 µg/mL); MIC (Mycobacterium kansasii [7]): 32 µM (≈ 10.5 µg/mL); MIC [8]: 8 µM (≈ 2.62 µg/mL); MIC (Trichosporon asahii [9]): > 500 µM; MIC (Staphylococcus aureus [10]): 31.2 µM (≈ 10.2 µg/mL); MIC (Pseudomonas aeruginosa [11]): > 500 µM; MIC (Klebsiella pneumoniae [12]): > 500 µM; MIC (Mycobacterium avium [13]): 125 µM (≈ 40.9 µg/mL); MIC (Pseudomonas aeruginosa [14]): > 500 µM; MIC (Candida tropicalis [15]): > 500 µM; MIC (Enterococcus sp. [16]): 125 µM (≈ 40.9 µg/mL); MIC (Candida albicans [17]): > 500 µM; MIC (Pichia kudriavzevii [18]): > 500 µM; MIC [19]: 250 µM (≈ 81.8 µg/mL); MIC (Staphylococcus aureus [20]): 31.2 µM (≈ 10.2 µg/mL); MIC (Mycobacterium kansasii [21]): 16 µM (≈ 5.23 µg/mL); MIC (Candida tropicalis [22]): > 500 µM; MIC (Lichtheimia corymbifera [23]): > 500 µM; MIC (Klebsiella pneumoniae [24]): > 500 µM; MIC (Nakaseomyces glabratus [25]): > 500 µM; MIC (Escherichia coli [26]): > 500 µM; MIC (Aspergillus fumigatus [27]): > 500 µM; MIC (Nakaseomyces glabratus [28]): > 500 µM; MIC (Mycobacterium kansasii [29]): 32 µM (≈ 10.5 µg/mL); MIC (Escherichia coli [30]): > 500 µM; MIC [31]: 62.5 µM (≈ 20.4 µg/mL); MIC (Mycobacterium avium [32]): 125 µM (≈ 40.9 µg/mL); MIC [33]: 250 µM (≈ 81.8 µg/mL); MIC (Enterococcus sp. [34]): 125 µM (≈ 40.9 µg/mL); Selectivity Index [35]: 0.556; MIC (Trichosporon asahii [36]): > 500 µM; MIC (Pichia kudriavzevii [37]): > 500 µM; MIC (Klebsiella pneumoniae [38]): > 500 µM; MIC (Mycobacterium kansasii [39]): 32 µM (≈ 10.5 µg/mL); MIC (Mycobacterium kansasii [40]): 32 µM (≈ 10.5 µg/mL); MIC (Candida albicans [41]): > 500 µM; MIC [42]: 62.5 µM (≈ 20.4 µg/mL); MIC (Staphylococcus aureus [43]): 31.2 µM (≈ 10.2 µg/mL)

Which MIC (Mycobacterium kansasii [1]) does the source give for O=C(Nc1ccc(C(F)(F)F)cc1)c1cccc([N+](=O)[O-])c1O here?
The MIC was 62.5 µM (≈ 20.4 µg/mL).

And the IC50 (HepG2)?
The IC50 was 8 µM.

And the MIC [6]?
The MIC was 32 µM (≈ 10.4 µg/mL).

What about the MIC (Mycobacterium kansasii [7]) of the same compound?
The MIC was 125 µM (≈ 40.8 µg/mL).

And the MIC [8]?
Its MIC is 32 µM (≈ 10.4 µg/mL).

And the MIC (Mycobacterium avium [13])?
Its MIC is 250 µM (≈ 81.6 µg/mL).

And the MIC (Mycobacterium kansasii [21])?
Its MIC is 62.5 µM (≈ 20.4 µg/mL).

And the MIC (Mycobacterium kansasii [29])?
The MIC was 125 µM (≈ 40.8 µg/mL).

And the MIC (Mycobacterium avium [32])?
Its MIC is 250 µM (≈ 81.6 µg/mL).

And the “Selectivity Index” value [35]?
The value was 0.25.

What about the MIC (Mycobacterium kansasii [39]) of the same compound?
The MIC was 125 µM (≈ 40.8 µg/mL).

What about the MIC (Mycobacterium kansasii [40]) of the same compound?
The MIC was 62.5 µM (≈ 20.4 µg/mL).
